Measurements from different studies.
Target: Mitogen-activated protein kinase kinase kinase 8 (MAP3K8, Homo sapiens, UniProt P41279)

O=C(CSc1nc2nccnc2c(=O)n1CCc1ccccc1)Nc1nccs1
inhibition (enzyme activity; inhibitor; 10 µM): 5%

CC/C(=N\NC(=O)NCc1cccc(O)c1)c1ccc(O)c(C)c1O
inhibition (enzyme activity; inhibitor; 0.1 µM): -1.8%

CC(C)(C)c1nc(-c2cccc(NS(=O)(=O)c3c(F)cccc3F)c2F)c(-c2ccnc(N)n2)s1
remaining activity (enzyme activity; inhibitor; radiometric; 1 µM): 85%

COc1cc2ncnc(Nc3ccc(Oc4ccccc4)cc3C)c2cc1OC
inhibition (enzyme activity; inhibitor; 1 µM): 33%

CS(=O)(=O)Nc1cccc(-c2csc(NC(=O)CSc3nc4nccnc4c(=O)n3CCc3ccccc3)n2)c1
inhibition (enzyme activity; inhibitor; 10 µM): 4%

CCCS(=O)(=O)Nc1ccc(F)c(C(=O)c2c[nH]c3ncc(-c4ccc(Cl)cc4)cc23)c1F
inhibition (enzyme activity; inhibitor; 1 µM): < 10%

Cc1sc(C(=O)NC2COC2)cc1-n1cc(NC(=O)Nc2c(F)cccc2Cl)cn1
remaining activity (enzyme activity; inhibitor; 10 µM): 105%

CCOc1cc(-c2nncn2C)ccc1Nc1ncc2cc(C)nc(NCC(C)(C)C)c2n1
inhibition (enzyme activity; inhibitor; FRET; 1 µM): < 15%

O=C(Nc1cnn(-c2csc(C(=O)NC3COC3)c2)c1)Nc1ccccc1Cl
remaining activity (enzyme activity; inhibitor; 5 µM): 92.7%

N#CCCc1ccc2c(c1)-c1[nH]c3ccc([N+](=O)[O-])cc3c1CC(=O)N2
remaining signal (cell-free assay; 0.5 µM): 87.5%

COc1cc2ncnc(Nc3ccc(Oc4ccccc4)c(C)c3C)c2cc1OC
inhibition (enzyme activity; inhibitor; 1 µM): -8%

CC(C)(C)c1nc2c(s1)c1nc(N)ncc1c1ccc(NS(=O)(=O)c3c(F)cccc3F)c(F)c12
remaining activity (enzyme activity; inhibitor; radiometric; 1 µM): 93%

CC(C)(O)[C@H]1CC[C@H](Nc2ccc3ncc(-c4cccc(C(F)(F)F)c4)n3n2)CC1
remaining activity (enzyme activity; inhibitor; 1 µM): 107%

O=C1NC(=O)c2cc(Nc3ccc(F)cc3)c(Nc3ccc(F)cc3)cc21
remaining signal (cell-free assay; 0.5 µM): 96.3%
